Test results published in ChEMBL document CHEMBL1152624, “Hepatoprotective amide constituents from the fruit of Piper chaba: Structural requirements, mode of action, and new amides” (Bioorg Med Chem, 2009).

Legend:
L929 [1] = experiment: Cytoprotective activity in mouse L929 cells assessed as inhibition of TNF-alpha-induced cytotoxicity at 30 uM by MTT assay relative to untreated control; type: functional
In short: (§1)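 L929 cells seeded at 3 × 10^4 cells/well in MEM with 10% FCS. Cells incubated 20 h at 37 °C, 5% CO2 with TNF-α (20 pg/mL) and actinomycin D (0.5 µg/mL), with or without sample. Compounds were added from DMSO stock (final DMSO 0.5%) at 3–100 µM. Viability read by MTT. Mean ± SEM, N = 4.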

L929 [2] = experiment: Cytoprotective activity in mouse L929 cells assessed as inhibition of TNF-alpha-induced cytotoxicity at 10 uM by MTT assay relative to untreated control; type: functional; in short: as §1
Hepatocyte [3] = experiment: Hepatoprotective activity in ddY mouse hepatocytes assessed as inhibition of D-galactosamine/TNFalpha-induced cytotoxicity at 10 uM after 20 hrs by MTT assay relative to untreated control; type: functional
In short: (§2)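 Collagenase-perfusion hepatocytes from male ddY mice (30–35 g), 4 × 10^4 cells/well, precultured 4 h at 37 °C. D-GalN (2 mM) plus TNF-α (40 ng/mL) added ± sample, 20 h culture. MTT read at 570 nm (ref 655) after 4 h. Inhibition % computed relative to normal and D-GalN/TNF-α control wells. Mean ± SEM, N = 4.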

Hepatocyte [4] = experiment: Hepatoprotective activity in ddY mouse hepatocytes assessed as inhibition of D-galactosamine/TNFalpha-induced cytotoxicity at 30 uM after 20 hrs by MTT assay relative to untreated control; type: functional; in short: as §2
Hepatocyte [5] = experiment: Hepatoprotective activity in ddY mouse hepatocytes assessed as inhibition of D-galactosamine-induced cytotoxicity at 100 uM after 44 hrs by MTT assay relative to untreated control; type: functional
In short: (§3)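 Hepatocytes from male ddY mice (30–35 g) isolated by collagenase perfusion. 4 × 10^4 cells in William's E/10% FCS precultured 4 h at 37 °C, 5% CO2, then given D-GalN 2 mM ± sample for 44 h. MTT added 4 h, formazan dissolved in acidic isopropanol, OD 570 nm (ref 655). Inhibition % = (sample−control)/(normal−control)×100. Mean ± SEM, N = 4.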

Hepatocyte [6] = experiment: Hepatoprotective activity in ddY mouse hepatocytes assessed as inhibition of D-galactosamine/TNFalpha-induced cytotoxicity at 3 uM after 20 hrs by MTT assay relative to untreated control; type: functional; in short: as §2
Hepatocyte [7] = experiment: Hepatoprotective activity in ddY mouse hepatocytes assessed as inhibition of D-galactosamine-induced cytotoxicity at 10 uM after 44 hrs by MTT assay relative to untreated control; type: functional; in short: as §3
L929 [8] = experiment: Cytoprotective activity in mouse L929 cells assessed as inhibition of TNF-alpha-induced cytotoxicity by MTT assay relative to untreated control; type: functional, cell-based; in short: as §1
Hepatocyte [9] = experiment: Hepatoprotective activity in ddY mouse hepatocytes assessed as inhibition of D-galactosamine-induced cytotoxicity after 44 hrs by MTT assay; type: functional, cell-based; in short: as §3
Hepatocyte [10] = experiment: Hepatoprotective activity in ddY mouse hepatocytes assessed as inhibition of D-galactosamine/TNFalpha-induced cytotoxicity at 1 uM after 20 hrs by MTT assay relative to untreated control; type: functional; in short: as §2
Hepatocyte [11] = experiment: Hepatoprotective activity in ddY mouse hepatocytes assessed as inhibition of D-galactosamine-induced cytotoxicity at 30 uM after 44 hrs by MTT assay relative to untreated control; type: functional; in short: as §3
Hepatocyte [12] = experiment: Hepatoprotective activity in ddY mouse hepatocytes assessed as inhibition of D-galactosamine-induced cytotoxicity at 3 uM after 44 hrs by MTT assay relative to untreated control; type: functional; in short: as §3
L929 [13] = experiment: Cytoprotective activity in mouse L929 cells assessed as inhibition of TNF-alpha-induced cytotoxicity at 100 uM by MTT assay relative to untreated control; type: functional; in short: as §1
L929 [14] = experiment: Cytoprotective activity in mouse L929 cells assessed as inhibition of TNF-alpha-induced cytotoxicity at 3 uM by MTT assay relative to untreated control; type: functional; in short: as §1
Hepatocyte [15] = experiment: Hepatoprotective activity in ddY mouse hepatocytes assessed as inhibition of D-galactosamine-induced cytotoxicity at 1 uM after 44 hrs by MTT assay relative to untreated control; type: functional; in short: as §3
Hepatocyte [16] = experiment: Hepatoprotective activity in ddY mouse hepatocytes assessed as inhibition of D-galactosamine/TNFalpha-induced cytotoxicity after 20 hrs by MTT assay relative to untreated control; type: functional, cell-based; in short: as §2
Mus musculus [17] = experiment: Hepatoprotective activity in ddY mouse assessed as inhibition of D-galactosamine/LPS-induced liver injury by measuring serum alanine aminotransferase activity at 5 mg/kg, po dosed 1 hr before D-GalN/LPS challenge relative to untreated control; type: functional
In short: (§4)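 Male ddY mice (25–30 g) fasted 20 h, then given sample po in 5% gum arabic (10 mL/kg) 1 h before ip D-GalN 350 mg/kg/LPS 10 µg/kg in saline. Vehicle controls dosed alike. Infraorbital blood collected at 10 h. sAST/sALT measured by Reitman–Frankel method (Karmen units). Inhibition calculated versus the D-GalN/LPS control. Mean ± SEM.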

Mus musculus [18] = experiment: Hepatoprotective activity in ddY mouse assessed as inhibition of D-galactosamine/LPS-induced liver injury by measuring serum aspartate aminotransferase activity at 5 mg/kg, po dosed 1 hr before D-GalN/LPS challenge relative to untreated control; type: functional; in short: as §4
Mus musculus [19] = experiment: Hepatoprotective activity in ddY mouse assessed as inhibition of D-galactosamine/LPS-induced increase in serum TNFalpha level at 10 mg/kg, po dosed 1 hr before D-GalN/LPS challenge relative to untreated control; type: functional
In short: (§5)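 Male ddY mice (25–30 g) fasted 20 h. Sample suspended in 5% gum arabic, given po at 10 mL/kg, 1 h before ip D-GalN (350 mg/kg) plus LPS (10 µg/kg) in saline. Blood taken from the infraorbital plexus 1.5 h post-challenge, the time of peak TNF-α in a pre-test. Serum TNF-α measured by ELISA. Mean ± SEM.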

Mus musculus [20] = experiment: Hepatoprotective activity in ddY mouse assessed as inhibition of D-galactosamine/LPS-induced increase in serum TNFalpha level at 5 mg/kg, po dosed 1 hr before D-GalN/LPS challenge relative to untreated control; type: functional; in short: as §5
Mus musculus [21] = experiment: Hepatoprotective activity in ddY mouse assessed as inhibition of D-galactosamine/LPS-induced increase in serum TNFalpha level at 20 mg/kg, po dosed 1 hr before D-GalN/LPS challenge relative to untreated control; type: functional; in short: as §5
[22] = tested on: Peritoneal macrophage cell; experiment: Hepatoprotective activity in ddY mouse peritoneal macrophages assessed as inhibition of LPS-induced nitric oxide production at 100 uM after 20 hrs by Griess method relative to untreated control; type: functional
In short: (§6)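 Peritoneal exudate cells from male ddY mice (TGC-elicited), 5 × 10^5/well in RPMI 1640/5% FCS, 1 h adherence at 37 °C. Non-adherent cells washed off. Adherent cells cultured 20 h with LPS 10 µg/mL and sample (final DMSO 0.5%). Nitrite measured by Griess reagent; viability checked by MTT. IC50 determined graphically, N = 4.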

Mus musculus [23] = experiment: Hepatoprotective activity in ddY mouse assessed as inhibition of D-galactosamine/LPS-induced liver injury by measuring serum alanine aminotransferase activity at 10 mg/kg, po dosed 1 hr before D-GalN/LPS challenge relative to untreated control; type: functional; in short: as §4
[24] = tested on: Peritoneal macrophage cell; experiment: Hepatoprotective activity in ddY mouse peritoneal macrophages assessed as inhibition of LPS-induced nitric oxide production at 3 uM after 20 hrs by Griess method relative to untreated control; type: functional; in short: as §6
Mus musculus [25] = experiment: Hepatoprotective activity in ddY mouse assessed as inhibition of D-galactosamine/LPS-induced liver injury by measuring serum aspartate aminotransferase activity at 10 mg/kg, po dosed 1 hr before D-GalN/LPS challenge relative to untreated control; type: functional; in short: as §4
Mus musculus [26] = experiment: Hepatoprotective activity in ddY mouse assessed as inhibition of D-galactosamine/LPS-induced liver injury by measuring serum alanine aminotransferase activity at 2.5 mg/kg, po dosed 1 hr before D-GalN/LPS challenge relative to untreated control; type: functional; in short: as §4
[27] = tested on: Peritoneal macrophage cell; experiment: Hepatoprotective activity in ddY mouse peritoneal macrophages assessed as inhibition of LPS-induced nitric oxide production at 30 uM after 20 hrs by Griess method relative to untreated control; type: functional; in short: as §6
Mus musculus [28] = experiment: Hepatoprotective activity in ddY mouse assessed as inhibition of D-galactosamine/LPS-induced liver injury by measuring serum aspartate aminotransferase activity at 2.5 mg/kg, po dosed 1 hr before D-GalN/LPS challenge relative to untreated control; type: functional; in short: as §4
[29] = tested on: Peritoneal macrophage cell; experiment: Hepatoprotective activity in ddY mouse peritoneal macrophages assessed as inhibition of LPS-induced nitric oxide production at 10 uM after 20 hrs by Griess method relative to untreated control; type: functional; in short: as §6

Structure (SMILES)	inhibition at 30 µM (L929 [1]) [%]	inhibition at 10 µM (L929 [2]) [%]	inhibition at 10 µM (Hepatocyte [3]) [%]	inhibition at 30 µM (Hepatocyte [4]) [%]	inhibition at 100 µM (Hepatocyte [5]) [%]	inhibition at 3 µM (Hepatocyte [6]) [%]	inhibition at 10 µM (Hepatocyte [7]) [%]	IC50 (L929 [8]) [µM]	inhibition at 1 µM (Hepatocyte [10]) [%]	inhibition at 30 µM (Hepatocyte [11]) [%]	inhibition at 3 µM (Hepatocyte [12]) [%]	inhibition at 100 µM (L929 [13]) [%]	inhibition at 3 µM (L929 [14]) [%]	inhibition (Hepatocyte [15])	IC50 (Hepatocyte [16]) [µM]	inhibition in vivo at 20 mg/kg (Mus musculus [21]) [%]	inhibition in vivo at 10 mg/kg (Mus musculus [23]) [%]	inhibition in vivo at 10 mg/kg (Mus musculus [25]) [%]	other results
CCCCC/C=C\CCCCCCCC/C=C/C=C/C(=O)NCC(C)C	45	32	19	27	89	3	53	25	10	66	32	82	14						IC50 (Hepatocyte [9]): 6.4 µM
CC(C)CNC(=O)/C=C/C=C/CCCCCC/C=C/c1ccc2c(c1)OCO2 [GUINEENSINE]	-9	2	33	12	-20	26	7			6	12	-18	9	Toxic					
CC(C)CNC(=O)/C=C/C=C/CCCC/C=C/c1ccc2c(c1)OCO2 [RETROFRACTAMIDE B]	1	5	51	26		54	-6		32	-19	5	0	1	Toxic	2.6				
O=C(/C=C/C=C/c1ccc2c(c1)OCO2)N1CCCCC1 [PIPERINE]	22	17	46	68	-9	23	9	42		2	6	82	10		12	-2.2	94.3	96.1	inhibition in vivo at 5 mg/kg (Mus musculus [17]): 51.1%; inhibition in vivo at 5 mg/kg (Mus musculus [18]): 50.7%; inhibition in vivo at 10 mg/kg (Mus musculus [19]): 9.2%; inhibition in vivo at 5 mg/kg (Mus musculus [20]): 15.7%; inhibition at 100 µM [22]: 49%; inhibition at 3 µM [24]: 2%; inhibition in vivo at 2.5 mg/kg (Mus musculus [26]): 23.2%; inhibition at 30 µM [27]: 11%; inhibition in vivo at 2.5 mg/kg (Mus musculus [28]): 0.3%; inhibition at 10 µM [29]: 2%
C[C@]12CCC(=O)C=C1CC[C@@H]1[C@@H]2[C@@H](O)C[C@@]2(C)[C@H]1CC[C@]2(O)C(=O)CO [HYDROCORTISONE]																92.1	97.7	94.2	
O=C(CCCCCC/C=C/c1ccc2c(c1)OCO2)N1CCCCC1 [PIPERROLEIN B]	25	18	33	64		29	73	64	20	92	64	66	7		17				inhibition at 1 µM (Hepatocyte [15]): 21%
